Each structure is given as a SMILES string. Entries after “also recorded” stand apart in the source; their conditions may differ. Structures can show the parent of a compound that is named as a salt. Where two headings read alike, the source gives them in different places.

For one data set, the system named is Kv7.1-Kv7.4 channels. The settings on record: read-out: IC50, inhibition of Kv7.1-Kv7.4 channels; cited from earlier work.
The target of data set [1] is T1, Kv7.2 channel (Homo sapiens, UniProt O43526). The data set can be described thus: Single-channel recordings. The class given is cell-based. The method in brief: (§1)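 Cell-attached single-channel recording was done at room temperature on transfected HEK293T cells. Pipettes (8–10 MΩ) held bath solution: NaCl 150, KCl 5, MgCl2 1, CaCl2 2, HEPES 10 mM, pH 7.4. Data were […] and filtered at 0.8–1 kHz. Patch potential of 0 mV was set from Vm = RMP − Vpipette, with RMP from current clamp. Open probability and conductance came from all-point amplitude histograms, with recordings before and after drug.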

In data set [2] the test system is Kv7.5. The settings on record: read-out: IC50, inhibition of Kv7.5; cited from earlier work.
For a further data set, the target named is Kv7.2/Kv7.3 channels (Homo sapiens, UniProt O43525+O43526). Format: cell-based. In outline: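 CHO cells stably expressing Kv7.2/Kv7.3 were grown in F12 with 10% FBS and 600 μg/mL G418. Cells were recorded by amphotericin B (250 μg/mL) perforated patch at room temperature. Internal was KCl 150, MgCl2 5, HEPES 10 mM, pH 7.4; external was NaCl 160, KCl 2.5, MgCl2 1, CaCl2 2, glucose 10, HEPES 20 mM, pH 7.4. Current was measured at 0 mV. Activation used −110 to 30 mV steps (10 mV increments) then 0 mV, with a Boltzmann fit. IC50 came from a logistic fit; τ from a single exponential.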

The subject of data set [3] is native M-current in hippocampal neurons. The data set can be described thus: Native M-current recording in cultured hippocampal neurons. The conditions noted are these: measured at −20 mV. Format: cell-based, rat.
The next data set relates to hippocampal neurons. Format: cell-based, rat. The settings on record: for depolarizing shift of resting membrane potential (RMP): hippocampal neurons.
The next data set deals with Kv7.4 (Homo sapiens, UniProt P56696). The data set can be described thus: Perforated whole-cell patch-clamp of Kv7.4 current in transfected HEK293T cells. Format: cell-based. (In general: Patch clamp records ionic current or voltage across a cell membrane.)
For a further data set, the target named is F305A Kv7.2 channel (Homo sapiens, UniProt O43526, F305A). The data set can be described thus: Whole-cell patch-clamp of F305A Kv7.2 mutant in HEK293T cells. The conditions noted are these: 10 or 30 µM paroxetine, vs WT Kv7.2. The class given is cell-based. The method in brief: (§2)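 Alanine point mutants of human Kv7.2 were made by site-directed mutagenesis and verified by sequencing. Wild-type or mutant channels were expressed in HEK293T cells and recorded by perforated whole-cell patch clamp at room temperature. Currents were recorded before and after 10 or 30 µM test compound, and inhibition was normalized and compared with wild-type Kv7.2. n = 3–6.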

The conditions of data set [4]: daily dosage of 20 mg, patients with depression; cited from earlier work.
Another data set concerns GIRK1/2 channels. The settings on record: read-out: IC50, GIRK1/2 channels; cited from earlier work.
In data set [5] the target is Kv7.2/Kv7.3 single-channels (Homo sapiens, UniProt O43525+O43526). The data set can be described thus: Single-channel recordings. Format: cell-based. The conditions noted are these: paroxetine 3 μΜ. In outline: as §1
Data set [6] concerns the target Kv7.5 (Homo sapiens, UniProt Q9NR82). The data set can be described thus: Perforated whole-cell patch-clamp of Kv7.5 current in transfected HEK293T cells. The class given is cell-based. In outline:
(§3)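 Human Kv7.2 or Kv7.5 cDNA in pcDNA3.1 was co-transfected with GFP into HEK293T cells using lipofectamine 2000 and recorded 24 h later. Recording used perforated patch (amphotericin B 250 μg/mL in pipette) with internal KCl 150, MgCl2 5, HEPES 10 mM, pH 7.4, and external NaCl 160, KCl 2.5, MgCl2 1, CaCl2 2, glucose 10, HEPES 20 mM, pH 7.4, at room temperature. IC50 came from a logistic fit, activation curves from Boltzmann fits, and τ values from single exponentials (activation 0 mV, deactivation −120 mV).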

In data set [7] the target is Kv7.2 D212A/Kv7.3 heteromeric channels (Homo sapiens, UniProt O43525+O43526, D212A). The data set can be described thus: Whole-cell patch-clamp of Kv7.2 D212A/Kv7.3 heteromeric channels. Format: cell-based.
The target of a further data set is W236A Kv7.2 channel (Homo sapiens, UniProt O43526, W236A). In words: Whole-cell patch-clamp of W236A Kv7.2 mutant in HEK293T cells. The conditions noted are these: HEK-293T, read-out: inhibition of W236A Kv7.2 current. Format: cell-based. In outline:
as §2

For a further data set, the target named is F240A Kv7.2 channel (Homo sapiens, UniProt O43526, F240A). In words: Whole-cell patch-clamp of F240A Kv7.2 mutant in HEK293T cells. Format: cell-based. The conditions noted are these: HEK-293T, read-out: inhibition of F240A Kv7.2 current. In outline: as §2
For the next data set, the target named is Kv7.2 D212A channel (Homo sapiens, UniProt O43526, D212A). In words: Whole-cell patch-clamp of Kv7.2 D212A mutant channel. Format: cell-based.
A further data set concerns the target L299A Kv7.2 channel (Homo sapiens, UniProt O43526, L299A). In words: Whole-cell patch-clamp of L299A Kv7.2 mutant in HEK293T cells. Format: cell-based. The settings on record: HEK-293T, read-out: inhibition of F299A Kv7.2 current. The method in brief: as §2
Data set [8] addresses T1, Kv7.2 channel. In words: Perforated whole-cell patch-clamp of Kv7.2 current in transfected HEK293T cells. Format: cell-based. In outline: as §3
The target in a further data set is Kv7.1 (Homo sapiens, UniProt P51787). In words: Perforated whole-cell patch-clamp of Kv7.1 current in transfected HEK293T cells. Format: cell-based.
Another data set deals with Kv3.1 channels. The settings on record: read-out: IC50, Kv3.1 channels; cited from earlier work.
For another data set, the system named is F304A Kv7.2 channel. The data set can be described thus: Whole-cell patch-clamp of F304A Kv7.2 mutant in HEK293T cells. Format: cell-based, human. The conditions noted are these: 10 or 30 µM paroxetine, vs WT Kv7.2. In outline:
as §2

The test system of the next data set is neuronal Kv7. The conditions noted are these: read-out: IC50, neuronal Kv7 inhibition; cited from earlier work.

Sequence of Kv7.1 (P51787 whole entry): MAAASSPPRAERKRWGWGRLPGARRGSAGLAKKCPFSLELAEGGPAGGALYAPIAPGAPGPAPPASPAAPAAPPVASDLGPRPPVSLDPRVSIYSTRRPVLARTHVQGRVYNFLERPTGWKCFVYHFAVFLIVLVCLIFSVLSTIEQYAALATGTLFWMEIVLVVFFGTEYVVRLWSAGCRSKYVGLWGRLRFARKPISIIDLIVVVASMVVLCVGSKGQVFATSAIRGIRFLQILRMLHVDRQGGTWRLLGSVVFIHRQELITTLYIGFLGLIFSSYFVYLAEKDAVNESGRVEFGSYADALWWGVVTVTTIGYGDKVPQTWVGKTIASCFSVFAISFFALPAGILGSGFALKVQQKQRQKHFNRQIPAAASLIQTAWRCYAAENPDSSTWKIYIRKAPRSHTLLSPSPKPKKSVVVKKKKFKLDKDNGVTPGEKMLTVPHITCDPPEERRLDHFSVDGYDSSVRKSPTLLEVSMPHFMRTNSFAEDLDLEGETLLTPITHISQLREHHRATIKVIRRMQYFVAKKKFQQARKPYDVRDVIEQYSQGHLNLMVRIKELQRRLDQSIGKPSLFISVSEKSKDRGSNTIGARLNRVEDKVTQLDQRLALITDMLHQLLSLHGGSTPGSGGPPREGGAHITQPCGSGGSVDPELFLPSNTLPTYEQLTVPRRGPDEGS
Sequence of Kv7.4 (P56696 whole entry): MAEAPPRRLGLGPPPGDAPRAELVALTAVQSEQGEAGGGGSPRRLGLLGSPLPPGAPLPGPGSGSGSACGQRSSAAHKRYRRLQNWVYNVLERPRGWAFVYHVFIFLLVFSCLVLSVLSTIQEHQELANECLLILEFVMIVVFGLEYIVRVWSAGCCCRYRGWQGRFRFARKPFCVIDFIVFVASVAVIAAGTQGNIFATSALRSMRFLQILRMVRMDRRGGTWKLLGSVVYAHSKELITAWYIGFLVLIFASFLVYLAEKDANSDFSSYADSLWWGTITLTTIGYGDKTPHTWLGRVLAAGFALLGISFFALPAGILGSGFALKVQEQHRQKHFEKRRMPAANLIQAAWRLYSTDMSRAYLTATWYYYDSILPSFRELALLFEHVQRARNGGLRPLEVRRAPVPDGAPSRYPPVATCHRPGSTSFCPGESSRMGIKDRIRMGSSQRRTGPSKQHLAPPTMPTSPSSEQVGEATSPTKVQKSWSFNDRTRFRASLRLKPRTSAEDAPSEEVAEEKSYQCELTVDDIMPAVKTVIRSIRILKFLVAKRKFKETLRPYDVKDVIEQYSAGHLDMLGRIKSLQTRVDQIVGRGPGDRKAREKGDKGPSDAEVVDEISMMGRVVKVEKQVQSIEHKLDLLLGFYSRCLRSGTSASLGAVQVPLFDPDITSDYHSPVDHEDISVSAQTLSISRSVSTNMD
Sequence of Kv7.5 (Homo sapiens, UniProt Q9NR82) (Q9NR82 whole entry): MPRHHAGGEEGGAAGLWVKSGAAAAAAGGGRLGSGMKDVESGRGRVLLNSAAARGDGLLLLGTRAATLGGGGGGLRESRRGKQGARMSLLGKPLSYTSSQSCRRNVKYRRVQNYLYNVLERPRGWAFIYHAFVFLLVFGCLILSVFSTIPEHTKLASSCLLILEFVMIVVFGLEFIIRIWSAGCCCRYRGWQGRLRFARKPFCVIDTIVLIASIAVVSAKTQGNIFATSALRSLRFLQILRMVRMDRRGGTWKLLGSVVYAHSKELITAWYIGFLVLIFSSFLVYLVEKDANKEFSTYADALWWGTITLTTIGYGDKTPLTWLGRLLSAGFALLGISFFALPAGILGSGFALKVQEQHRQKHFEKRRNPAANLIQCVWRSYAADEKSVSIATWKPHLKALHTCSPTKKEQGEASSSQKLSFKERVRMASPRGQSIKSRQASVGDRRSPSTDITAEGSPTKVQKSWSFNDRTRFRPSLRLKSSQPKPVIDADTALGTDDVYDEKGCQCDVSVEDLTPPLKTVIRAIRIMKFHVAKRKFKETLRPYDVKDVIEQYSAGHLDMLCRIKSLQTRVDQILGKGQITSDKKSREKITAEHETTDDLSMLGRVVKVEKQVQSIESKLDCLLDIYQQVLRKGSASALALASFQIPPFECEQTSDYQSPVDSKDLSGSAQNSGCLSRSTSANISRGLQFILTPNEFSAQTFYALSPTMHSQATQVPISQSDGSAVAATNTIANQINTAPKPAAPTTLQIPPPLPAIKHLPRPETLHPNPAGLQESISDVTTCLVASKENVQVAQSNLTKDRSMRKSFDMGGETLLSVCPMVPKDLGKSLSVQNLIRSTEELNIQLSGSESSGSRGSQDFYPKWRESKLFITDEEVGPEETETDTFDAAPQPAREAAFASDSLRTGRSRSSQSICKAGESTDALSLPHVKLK

Turning to `O=C1c2ccccc2C(Cc2ccncc2)(Cc2ccncc2)c2ccccc21` [XE991], the IC50 in the data set with Kv7.1-Kv7.4 channels was 1 to 5 µM; with Kv7.5 [2], approximately 60 µM. Besides, the “Kv7.2 single-channel open probability” value on Kv7.2 channel [1] (XE991 3 μΜ, control 0.21 ± 0.02) is 0.05 ± 0.01. On Kv7.2 channel [1] (XE991 3 μΜ, control 7.7 ± 0.8 pS), this compound had a Kv7.2 single-channel conductance of 8.0 ± 0.4 pS. For the same compound, the “inhibition of Kv7.2/Kv7.3 currents recorded at 0 mV” value against Kv7.2/Kv7.3 channels (3 μM, CHO cells, n = 5) came out at 81.4 ± 1.5%. For the same compound, the “inhibition of M-current” value in [3] (3 μΜ) is 21.2 ± 2.0%. For the same compound, in the data set with hippocampal neurons (3 μM XE991, n = 6), the “firings in hippocampal neurons” value is reported as “increased firings”. Besides, the “depolarizing shift of resting membrane potential (RMP)” value came to 6.2 ± 2.2 mV in the data set on hippocampal neurons (1 μΜ) and 9.7 ± 1.2 mV in the data set on hippocampal neurons (3 μΜ).

For the compound `Fc1ccc([C@@H]2CCNC[C@H]2COc2ccc3c(c2)OCO3)cc1` [paroxetine, paroxetine hydrochloride], the “V1/2 of Kv7.4 in presence of paroxetine” value at Kv7.4 (paroxetine 20 μM, control −14.4 ± 3.6 mV) is on record as −15.2 ± 4.3 mV. For the same compound, the “τdeactivation (−120 mV) of Kv7.4” value on Kv7.4 (paroxetine, control 12.1 ± 1.3 ms) stood at 10.9 ± 1.6 ms. Besides, on Kv7.4 (paroxetine, control 131.5 ± 23.6 ms), the “τactivation (0 mV) of Kv7.4” value is 131.3 ± 22.9 ms. The “effect of F305A mutation on paroxetine-mediated inhibition of Kv7.2” value on F305A Kv7.2 channel is on record as “no notable effect; also recorded: does not significantly affect”. For the same compound, the brain concentrations in data set [4] was 2000 to 14000 nM. Further, the “Kv7.2 single-channel open probability” value at Kv7.2 channel [1] (paroxetine 10 μM, 0 mV, cell-attached, control 0.19 ± 0.01) was found to be 0.09 ± 0.01. The compound further registered a Kv7.2 single-channel conductance at Kv7.2 channel [1] (paroxetine 10 μM, control 7.7 ± 0.4 pS) of 7.7 ± 0.7 pS. Also, the IC50 was 13.8 ± 2.9 µM in the data set on GIRK1/2 channels; 37.2 ± 5.2 µM against Kv7.5 [6]; 9.2 ± 1.3 µM in data set [7]; 41 ± 5.6 µM at Kv7.2 D212A channel; 3.6 ± 0.2 µM against Kv7.2/Kv7.3 channels; 12.3 ± 6.5 µM against Kv7.2 channel [8]. Further, the IC50 on Kv7.1 was 71.8 ± 7.9 µM; in the data set on Kv3.1 channels, 9.4 ± 0.5 µM. Also, in data set [5] (0 mV, cell-attached, control 0.28 ± 0.01), the “open probability of Kv7.2/Kv7.3 single-channels” value turned out to be 0.13 ± 0.01. In addition, the “single-channel conductance of Kv7.2/Kv7.3” value in [5] (control 10.9 ± 1.1 pS, not altered) worked out at 10.4 ± 0.9 pS. On Kv7.5 [6] (paroxetine 20 μM, control −32.7 ± 5.7 mV), the “V1/2 of Kv7.5 in presence of paroxetine” value was −33.6 ± 6.1 mV. Also, the “τdeactivation (−120 mV) of Kv7.5” value at Kv7.5 [6] (paroxetine, control 36.7 ± 1.7 ms) is on record as 35.4 ± 5.0 ms. In addition, the “τactivation (0 mV) of Kv7.5” value at Kv7.5 [6] (paroxetine, control 77.4 ± 5.3 ms) worked out at 79.8 ± 17.6 ms. Further, the “reduction of inhibitory effect by D212A mutation versus wild type” value (in data set [7] (Kv7.2 D212A/Kv7.3 vs Kv7.2/Kv7.3); at Kv7.2 D212A channel (Kv7.2 D212A vs Kv7.2)) was “approximately three-fold” each time. The inhibition at 10 µM at W236A Kv7.2 channel came out at 43.8 ± 6.8%; at F240A Kv7.2 channel it was 46.9 ± 9.7%; at L299A Kv7.2 channel it was 59.4 ± 10.4%; on Kv7.2 channel [8] (HEK-293T, read-out: inhibition of WT Kv7.2 current), 56.6 ± 2.9%. Further, on Kv7.2/Kv7.3 channels (CHO, read-out: inhibition of Kv7.2/Kv7.3 currents recorded at 0 mV), the inhibition at 3 µM stood at 62.8 ± 6.5%. The “τdeactivation (−120 mV) of Kv7.2/Kv7.3” value on Kv7.2/Kv7.3 channels (paroxetine 3 μΜ, control 14.4 ± 1.1 ms) was found to be 12.6 ± 0.7 ms. The “τactivation (0 mV) of Kv7.2/Kv7.3” value on Kv7.2/Kv7.3 channels (paroxetine 3 μΜ, control 94.5 ± 11.0 ms) amounted to 112.8 ± 9.0 ms. Also, the “V1/2 (half activation voltage) of Kv7.2/Kv7.3 in presence of paroxetine” value at Kv7.2/Kv7.3 channels (paroxetine 3 μΜ, control −3.9 ± 1.2 mV, not significant) was −7.5 ± 3.5 mV. The “τdeactivation (−120 mV) of Kv7.2” value on Kv7.2 channel [8] (paroxetine 10 μM, control 24.9 ± 10.0 ms) is recorded as 18.6 ± 6.9 ms. The “τactivation (0 mV) of Kv7.2” value at Kv7.2 channel [8] (paroxetine 10 μM, control 132.6 ± 15.0 ms) was found to be 141.7 ± 15.8 ms. In addition, the “V1/2 of Kv7.2 in presence of paroxetine” value at Kv7.2 channel [8] (paroxetine 10 μM, control −12.0 ± 0.8 mV) is −9.1 ± 2.0 mV. Besides, on Kv7.1 (paroxetine 50 μM, control −3.2 ± 2.1 mV, P < 0.05), the “V1/2 of Kv7.1 in presence of paroxetine” value worked out at 4.6 ± 2.1 mV. Also, the “τdeactivation (−120 mV) of Kv7.1” value at Kv7.1 (paroxetine near its IC50, control 39.9 ± 3.3 ms) is listed as 27.9 ± 3.6 ms. Besides, the “reduction of channel sensitivity to paroxetine by F304A mutation” value in the data set on F304A Kv7.2 channel is on record as “three-fold”. Moreover, the “inhibition of M-current” value is given as 31.5 ± 4.6% in data set [3] (3 μΜ) and 52.4 ± 2.0% in [3] (10 μΜ). Besides, the “resting membrane potential after drug” value with hippocampal neurons (3 μΜ, from −57.2 ± 3.4 mV) is −48.6 ± 2.4 mV; with hippocampal neurons (10 μΜ, from −62.2 ± 1.7 mV), −48.5 ± 2.0 mV. Further, the “firing activity of hippocampal neurons in response to current injection” value in the data set on hippocampal neurons (paroxetine at 3 and 10 μΜ) is “significantly increased”.

As for `CC[C@H](C(=O)Nc1ccccc1N1CCCC1)c1ccccc1` [ML252], the IC50 in the data set with neuronal Kv7 is 1 to 6 µM.
